Measurements from ChEMBL document CHEMBL3351712, “Synthesis and antiviral evaluation of 2-amino-6-carbamoylpurine dioxolane nucleoside derivatives and their phosphoramidates prodrugs” (Bioorg Med Chem, 2014).

What was measured:
[1] = system: CCRF-CEM; assay: Cytotoxicity against human CEM cell; type: functional
[2] = system: Hepatitis B virus; assay: Antiviral activity against Hepatitis B virus; type: functional, organism-based
Method in brief: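 Anti-HBV activity measured in HepG2 cells.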

[3] = system: PBMC; assay: (§1) Cytotoxicity against human PBMC; type: cell-based; details: pbmc
[4] = system: Vero; assay: (§2) Cytotoxicity against african green monkey Vero cells; type: cell-based; details: chlorocebus sabaeus, vero
[5] = system: HepG2; assay: Cytotoxicity against human HepG2 cells; type: functional
[6] = system: Human immunodeficiency virus 1; assay: Antiviral activity against HIV1; type: functional, organism-based
Method in brief: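 Antiviral assay run in primary human lymphocytes.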

[7] = as §1; type: cell-based; details: PBMC (peripheral blood mononuclear cells)
[8] = as §2; type: cell-based; details: chlorocebus sabaeus, Vero cells

Structure (SMILES) | CC50 [1] | EC50 [2] | EC90 [2] | CC50 [3] | CC50 [4] | CC50 [5] | EC50 [6] | EC90 [6] | CC50 [7] | CC50 [8]
CCCCCCCCCCCCCC(=O)Nc1nc(N)nc2c1ncn2[C@H]1CO[C@@H](CO)O1 | 4.6 µM | > 10 µM | > 10 µM | > 100 µM | 7.7 µM | 56 µM | 6.5 µM | 27 µM |  | 
CC(=O)Nc1nc(N)nc2c1ncn2[C@H]1CO[C@@H](CO)O1 | > 100 µM | > 10 µM | > 10 µM | > 100 µM | > 100 µM | > 100 µM | 0.56 µM | 12 µM |  | 
CCCC(=O)Nc1nc(N)nc2c1ncn2[C@H]1CO[C@@H](CO)O1 | > 100 µM | > 10 µM | > 10 µM | > 100 µM | > 100 µM | > 100 µM | 9.2 µM | 38 µM |  | 
CCCCCC(=O)Nc1nc(N)nc2c1ncn2[C@H]1CO[C@@H](CO)O1 | > 100 µM | > 10 µM | > 10 µM | > 100 µM | > 100 µM | > 100 µM | 34 µM | > 100 µM |  | 
CCCCCCCC(=O)Nc1nc(N)nc2c1ncn2[C@H]1CO[C@@H](CO)O1 | > 100 µM | > 10 µM | > 10 µM | > 100 µM | > 100 µM | > 100 µM | 21 µM | 56 µM |  | 
CCCCCCCCCC(=O)Nc1nc(N)nc2c1ncn2[C@H]1CO[C@@H](CO)O1 | 65 µM | > 10 µM | > 10 µM | > 100 µM | > 100 µM | > 100 µM | 26 µM | 65 µM |  | 
CCCCCCCCCCCC(=O)Nc1nc(N)nc2c1ncn2[C@H]1CO[C@@H](CO)O1 | 13 µM | > 10 µM | > 10 µM | 60 µM | 53 µM | > 100 µM | 3.6 µM | 18 µM |  | 
CCCCCCCCCCCCCCCC(=O)Nc1nc(N)nc2c1ncn2[C@H]1CO[C@@H](CO)O1 | > 100 µM | > 10 µM | > 10 µM | > 100 µM | 90 µM | > 100 µM | 1.2 µM | 6 µM |  | 
CCCCCCCC/C=C\CCCCCCCC(=O)Nc1nc(N)nc2c1ncn2[C@H]1CO[C@@H](CO)O1 | 13 µM | > 10 µM | > 10 µM |  |  | 11 µM | 3.5 µM | 13 µM | 76 µM | 19 µM
Nc1nc(N)c2ncn([C@H]3CO[C@@H](CO)O3)c2n1 [AMDOXOVIR] | > 100 µM | 12 µM | > 100 µM | > 100 µM | > 100 µM | > 100 µM | 0.45 µM | 7.6 µM |  | 
Cc1cn([C@H]2C[C@H](N=[N+]=[N-])[C@@H](CO)O2)c(=O)[nH]c1=O [ZIDOVUDINE] | 14 µM | > 10 µM | > 10 µM |  | 56 µM | > 100 µM | 0.0037 µM | 0.047 µM | > 100 µM | 
